These results are taken from ChEMBL document CHEMBL3046072, “Plant P5C reductase as a new target for aminomethylenebisphosphonates” (J Agric Food Chem, 2007).

Molecules are shown by their SMILES. pIC50, pKi: −log10 of the molar value.

For assay [1], the target named is T1, Pyrroline-5-carboxylate reductase (Arabidopsis thaliana) (UniProt P54904).
T1 sequence (whole entry): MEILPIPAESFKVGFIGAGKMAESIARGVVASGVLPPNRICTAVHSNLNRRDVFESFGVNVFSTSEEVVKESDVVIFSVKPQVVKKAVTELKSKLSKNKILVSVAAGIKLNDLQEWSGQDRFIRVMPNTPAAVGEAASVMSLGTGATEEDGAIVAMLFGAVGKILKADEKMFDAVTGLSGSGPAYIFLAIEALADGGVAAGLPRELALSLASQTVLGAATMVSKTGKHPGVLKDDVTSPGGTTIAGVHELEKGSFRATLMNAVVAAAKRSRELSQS
Put plainly: Inhibition of Arabidopsis thaliana P5C reductase catalytic activity assessed as […] at 535 nm OD at 0.5 mM by P5C utilization assay. Also noted: scale not given: the % may be the effect or the level left. In outline: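 The partially purified Arabidopsis enzyme was run in the same Tris pH 8.0/MgCl2/DL-P5C/NADH mix with compound at 0.5 mM, at 35 °C. Aliquots taken every 40 s received Na acetate and 0.15% ninhydrin in acetic acid, then 10 min at 55 °C. Residual P5C was read at 535 nm (ε 4600 M⁻¹ cm⁻¹). At least three replicates; activity given as % of untreated control.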

For assay [2], the target named is T1, Pyrroline-5-carboxylate reductase (Arabidopsis thaliana). Put plainly: Inhibition of Arabidopsis thaliana P5C reductase catalytic activity assessed as inhibition of NADH oxidation at 340 nm OD at 0.2 mM by NADH oxidation assay. Also noted: scale not given: the % may be the effect or the level left.
For assay [3], the target named is T2, Pyrroline-5-carboxylate reductase (Arabidopsis thaliana, UniProt P54904).
T2 sequence (P54904 whole entry): T1 sequence (whole entry)
Put plainly: Inhibition of Arabidopsis thaliana P5C reductase catalytic activity. The settings on record: read-out: I50. In outline: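 P5C reductase partially purified from A. thaliana Columbia suspension-cultured cells by ammonium sulfate cut and two DEAE-Sephacel steps. Assay at 35 °C: 100 mM Tris-HCl pH 8.0, 0.1 mM MgCl2, 2 mM DL-P5C, 0.25 mM NADH. Read as NADH oxidation at 340 nm, or as P5C loss by ninhydrin at 535 nm. Inhibitor neutralised to pH 7.4, tested over 0.010–5 mM. I50 from regression of % control activity versus log concentration.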

In assay [4] the target is T2, Pyrroline-5-carboxylate reductase. Put plainly: Noncompetitive inhibition of Arabidopsis thaliana P5C reductase by Lineweaver-Burk plot in presence of NADPH.
The target is the same in assay [5]. Put plainly: Uncompetitive inhibition of Arabidopsis thaliana P5C reductase by Dixon plot.
For assay [6] the target is unchanged. Put plainly: Noncompetitive inhibition of Arabidopsis thaliana P5C reductase by Lineweaver-Burk plot.
The target of assay [7] is 3-phosphoshikimate 1-carboxyvinyltransferase (Nicotiana tabacum). Put plainly: Inhibition of EPSP synthase in Nicotiana tabacum (tobacco) cells. The settings on record: read-out: I50.
Assay [8] concerns the target 3-phosphoshikimate 1-carboxyvinyltransferase (Spinacia oleracea). Put plainly: Inhibition of Spinacia oleracea (spinach) EPSP synthase activity. The conditions noted are these: read-out: I50.

As to `O=P(O)(O)C(Nc1ccc(Br)cn1)P(=O)(O)O`, the figures for the Activity in assay [1] and in assay [2] were 100% and 104%, respectively.
The like results for `O=P(O)(O)C(Nc1ncc(Cl)cc1Cl)P(=O)(O)O` were, in that order, 97% and 105%.
`O=C(O)c1cccnc1NC(P(=O)(O)O)P(=O)(O)O`: the Activity came out at 94.1% in assay [1] and 96.3% in assay [2].
Turning to `O=P(O)(O)C(Nc1ccnc(Cl)c1)P(=O)(O)O`, the Activity in assay [1] was found to be 97.9%; in assay [2], 91.2%.
As for `Cc1ccccc1CNC(P(=O)(O)O)P(=O)(O)O`, the values for the Activity in assay [1] and in assay [2] were 96.9% and 109%, respectively.
In the same order, the values of `O=C(O)c1cccc(NC(P(=O)(O)O)P(=O)(O)O)c1` are 92.4% and 95%.
`O=P(O)(O)C(Nc1ccc(Cl)cn1)P(=O)(O)O`: the Activity in assay [1] stood at 92.4%; in assay [2] it was 101%.
Consider `O=P(O)(O)C(Nc1ncc(Br)cc1Br)P(=O)(O)O`, for which the Activity in assay [1] was 99.8%; in assay [2], 92%.
`O=P(O)(O)C(Nc1ccncc1)P(=O)(O)O`: the Activity in assay [1] stood at 101%; in assay [2], 115%.
As for `O=P(O)(O)C(NCc1ccccc1)P(=O)(O)O`, the Activity was found to be 100% in assay [1] and 98.5% in assay [2].
Consider `NC(P(=O)(O)O)P(=O)(O)O` [AMINOMETHYLENEBISPHOSPHONIC ACID], for which, in assay [3], the pIC50 was 4.36. Further, the Activity is 84.6% in assay [1] and 106% in assay [2].
For `O=P(O)(O)C(Nc1ccccn1)P(=O)(O)O`, the Activity in assay [1] came out at 104%; in assay [2] it was 114%.
In the case of `O=P(O)(O)C(Nc1cccnc1)P(=O)(O)O`, the Activity in assay [1] turned out to be 102%; in assay [2], 109%.
In the same order, the values of `O=P(O)(O)C(Nc1ccccc1)P(=O)(O)O` are 114% and 98.3%.
Broadly, the pKi is the negative decadic logarithm of the Ki, by convention in mol/L. Consider `O=P(O)(O)C(Nc1cc(Cl)cc(Cl)c1)P(=O)(O)O` [(3,5-DICHLOROPHENYLAMINO)METHYLENEDIPHOSPHONIC ACID], for which the negative-log Ki (pKi) in assay [4] is 3.64; in assay [5], 4.99; in assay [6], 3.70. Also, the results for the Activity in assay [1] and in assay [2] were 28% and 37.7%, respectively. Further, the pIC50 in assay [7] and in assay [8] was 4.52 throughout.
For the compound `O=P(O)(O)C(NC1CCCCC1)P(=O)(O)O`, the Activity is 93.8% in assay [1] and 108% in assay [2].
In the same order, the values of `Cc1ccnc(NC(P(=O)(O)O)P(=O)(O)O)c1` are 106% and 106%.
On to `Cc1ccc(NC(P(=O)(O)O)P(=O)(O)O)cc1`, for which the Activity worked out at 98.2% in assay [1] and 110% in assay [2].
With `O=P(O)(O)C(NCc1ccccn1)P(=O)(O)O`, the results for the Activity in assay [1] and in assay [2] were 92.9% and 118%, respectively.
With `Cc1nc(NC(P(=O)(O)O)P(=O)(O)O)c(Br)cc1Br`, in assay [3], the pIC50 was 3.52. For the same compound, the Activity in assay [1] was 54.8%; in assay [2], 66.1%.
Regarding `O=P(O)(O)C(Nc1ncccn1)P(=O)(O)O`, the Activity is 91.7% in assay [1] and 110% in assay [2].
The like results for `O=P(O)(O)C(Nc1ccc(I)cn1)P(=O)(O)O` were, in that order, 89.9% and 106%.
The like results for `O=P(O)(O)C(NCCc1ccc(O)cc1)P(=O)(O)O` were, in that order, 94.4% and 105%.
In the same order, the values of `O=[N+]([O-])c1cccc(NC(P(=O)(O)O)P(=O)(O)O)c1` are 96.4% and 102%.
Take `Cc1cccc(NC(P(=O)(O)O)P(=O)(O)O)n1`: the results for the Activity in assay [1] and in assay [2] were 103% and 88.7%, respectively.
In the same order, the values of `O=P(O)(O)C(Nc1ccc(Cl)nc1)P(=O)(O)O` are 94.9% and 99.4%.
